Measured values from ChEMBL document CHEMBL4304834, “3-Amino-chromanes and Tetrahydroquinolines as Selective 5-HT2B, 5-HT7, or σ1 Receptor Ligands” (ACS Med Chem Lett, 2019).

Biological target: Beta-2 adrenergic receptor (Homo sapiens, UniProt P07550)
Test: Displacement of [3H]-CGP12177 from human recombinant adrenergic Beta2 receptor expressed in Flp-In HEK cells at 10 uM after 90 mins by microbeta scintillation counting method relative to control
Type: cell-based
Procedure, shortened: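 Radioligand binding run by the NIMH Psychoactive Drug Screening Program. […] Otherwise Ki comes from sigmoidal curve fits of triplicate measurements in a single experiment, or is averaged over repeated experiments each run in triplicate.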

Sequence of Beta-2 adrenergic receptor (P07550 whole entry, looked up): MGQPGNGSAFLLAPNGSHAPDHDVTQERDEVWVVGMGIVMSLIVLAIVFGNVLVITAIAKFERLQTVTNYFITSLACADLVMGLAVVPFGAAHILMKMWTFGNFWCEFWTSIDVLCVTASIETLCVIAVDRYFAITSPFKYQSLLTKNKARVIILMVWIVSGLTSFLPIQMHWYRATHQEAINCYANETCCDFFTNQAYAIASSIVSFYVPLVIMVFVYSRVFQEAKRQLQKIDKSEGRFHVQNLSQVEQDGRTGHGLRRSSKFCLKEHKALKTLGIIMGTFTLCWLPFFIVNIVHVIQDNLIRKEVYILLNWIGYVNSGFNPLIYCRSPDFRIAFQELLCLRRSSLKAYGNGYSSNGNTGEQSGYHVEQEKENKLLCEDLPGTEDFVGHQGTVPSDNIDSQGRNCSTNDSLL

`CC[C@H]1c2cc(C)ccc2OC[C@@]1(C)N` (racemic) was tested, and the inhibition was < 50%.
